Source: ChEMBL document CHEMBL5705888, “Substrate specificity and inhibitors of LRRK2, a protein kinase mutated in Parkinson's disease” (Biochem J, 2009)
The source made the active and inactive calls. The calls are words filed in the database; no cut-off is given here.

Legend:
[1] = biological target: Serine/threonine-protein kinase PAK 6 (Homo sapiens) (UniProt Q9NQU5); assay: Inhibition of PAK6 (unknown origin) at 1 uM incubated for 30 mins in presence of [gamma-33P]ATP by multidrop micro reagent based assay relative to control
[2] = biological target: Misshapen-like kinase 1 (Homo sapiens) (UniProt Q8N4C8); assay: Inhibition of MINK1 (unknown origin) at 1 uM incubated for 30 mins in presence of [gamma-33P]ATP by multidrop micro reagent based assay relative to control
[3] = biological target: Fibroblast growth factor receptor 1 (Homo sapiens) (UniProt P11362); assay: Inhibition of FGFR1 (unknown origin) at 1 uM incubated for 30 mins in presence of [gamma-33P]ATP by multidrop micro reagent based assay relative to control
[4] = biological target: Rho-associated protein kinase 2 (Homo sapiens, UniProt O75116); assay: Inhibition of ROCK2 in human Flp-In-T-REx-293 cells harboring GFP-tagged constitutively active G14V-Rho mutant assessed as inhibition of MYPT phosphorylation at Thr850 at 10 uM incubated for 1 hr by immunoblot analysis; type: cell-based
Procedure, shortened: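 Flp-In T-REx cells carrying GFP-tagged G14V-Rho were induced with 1 μg/ml doxycycline in the medium. Seven hours after induction, cells were treated with 10 μM inhibitor for 1 h. They were then lysed directly in SDS lysis buffer and run on 4–12% gels. Blots were probed with anti-MYPT pThr850 (1 μg/ml in 5% BSA/TBST), followed by HRP secondary and ECL detection.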

[5] = biological target: Ribosomal protein S6 kinase alpha-1 (Homo sapiens) (UniProt Q15418); assay: Inhibition of RSK1 (unknown origin) at 1 uM incubated for 30 mins in presence of [gamma-33P]ATP by multidrop micro reagent based assay relative to control; values are per cent of control
[6] = biological target: Serine/threonine-protein kinase N2 (Homo sapiens) (UniProt Q16513); assay: Inhibition of PRK2 (unknown origin) at 1 uM incubated for 30 mins in presence of [gamma-33P]ATP by multidrop micro reagent based assay relative to control; values are per cent of control
[7] = biological target: Serine/threonine-protein kinase pim-3 (Homo sapiens) (UniProt Q86V86); assay: Inhibition of PIM3 (unknown origin) at 1 uM incubated for 30 mins in presence of [gamma-33P]ATP by multidrop micro reagent based assay relative to control; values are per cent of control
[8] = biological target: T1, Serine/threonine-protein kinase 3 (Homo sapiens) (UniProt Q13188); assay: Inhibition of MST2 (unknown origin) at 1 uM incubated for 30 mins in presence of [gamma-33P]ATP by multidrop micro reagent based assay relative to control; values are per cent of control
T1 sequence (whole entry): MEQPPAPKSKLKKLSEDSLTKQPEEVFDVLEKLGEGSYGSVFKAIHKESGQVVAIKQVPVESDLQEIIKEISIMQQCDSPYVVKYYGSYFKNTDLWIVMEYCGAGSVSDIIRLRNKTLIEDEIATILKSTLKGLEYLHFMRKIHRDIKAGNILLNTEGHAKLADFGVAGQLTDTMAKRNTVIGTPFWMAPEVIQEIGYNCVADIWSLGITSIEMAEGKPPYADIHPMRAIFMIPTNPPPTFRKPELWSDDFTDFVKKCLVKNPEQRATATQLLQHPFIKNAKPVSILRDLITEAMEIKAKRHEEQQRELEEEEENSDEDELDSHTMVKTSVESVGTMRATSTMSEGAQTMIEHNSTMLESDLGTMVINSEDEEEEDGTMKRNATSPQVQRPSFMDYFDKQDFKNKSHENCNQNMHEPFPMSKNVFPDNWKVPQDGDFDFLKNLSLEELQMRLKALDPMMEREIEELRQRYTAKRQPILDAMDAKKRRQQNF

[9] = biological target: Serine/threonine-protein kinase PAK 5 (Homo sapiens) (UniProt Q9P286); assay: Inhibition of PAK5 (unknown origin) at 1 uM incubated for 30 mins in presence of [gamma-33P]ATP by multidrop micro reagent based assay relative to control; values are per cent of control
[10] = biological target: Tyrosine-protein kinase Yes (Homo sapiens) (UniProt P07947); assay: Inhibition of YES1 (unknown origin) at 1 uM incubated for 30 mins in presence of [gamma-33P]ATP by multidrop micro reagent based assay relative to control; values are per cent of control
[11] = biological target: Leucine-rich repeat serine/threonine-protein kinase 2 (Homo sapiens, UniProt Q5S007); assay: Inhibition of LRRK2 (unknown origin) at 1 uM incubated for 30 mins in presence of [gamma-33P]ATP by multidrop micro reagent based assay relative to control; values are per cent of control
[12] = biological target: T2, Inhibitor of nuclear factor kappa-B kinase subunit beta (Homo sapiens) (UniProt O14920); assay: Inhibition of IKKbeta (unknown origin) at 1 uM incubated for 30 mins in presence of [gamma-33P]ATP by multidrop micro reagent based assay relative to control; values are per cent of control
T2 sequence (whole entry): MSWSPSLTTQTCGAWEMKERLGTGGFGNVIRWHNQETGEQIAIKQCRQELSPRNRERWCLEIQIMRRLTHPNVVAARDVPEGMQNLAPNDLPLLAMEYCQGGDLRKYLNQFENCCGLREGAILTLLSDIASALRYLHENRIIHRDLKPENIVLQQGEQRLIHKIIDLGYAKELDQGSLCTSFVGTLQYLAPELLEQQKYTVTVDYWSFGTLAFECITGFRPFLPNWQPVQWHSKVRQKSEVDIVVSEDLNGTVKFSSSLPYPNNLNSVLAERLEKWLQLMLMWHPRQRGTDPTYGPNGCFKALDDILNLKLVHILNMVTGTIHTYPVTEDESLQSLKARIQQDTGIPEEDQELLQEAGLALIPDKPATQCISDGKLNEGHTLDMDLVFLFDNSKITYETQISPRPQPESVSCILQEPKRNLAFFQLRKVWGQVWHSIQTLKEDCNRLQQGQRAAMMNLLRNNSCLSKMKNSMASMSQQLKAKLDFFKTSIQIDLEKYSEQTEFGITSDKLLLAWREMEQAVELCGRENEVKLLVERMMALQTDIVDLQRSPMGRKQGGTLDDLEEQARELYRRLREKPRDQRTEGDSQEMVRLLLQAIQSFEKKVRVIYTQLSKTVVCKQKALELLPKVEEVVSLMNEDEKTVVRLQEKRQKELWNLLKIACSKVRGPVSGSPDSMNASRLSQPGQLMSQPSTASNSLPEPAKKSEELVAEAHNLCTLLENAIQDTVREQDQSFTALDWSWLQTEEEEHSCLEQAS

[13] = biological target: Mitogen-activated protein kinase 11 (Homo sapiens) (UniProt Q15759); assay: Inhibition of p38beta MAPK (unknown origin) at 1 uM incubated for 30 mins in presence of [gamma-33P]ATP by multidrop micro reagent based assay relative to control; values are per cent of control

Ribosomal protein S6 kinase alpha-1 (Homo sapiens), sequence (Q15418 whole entry): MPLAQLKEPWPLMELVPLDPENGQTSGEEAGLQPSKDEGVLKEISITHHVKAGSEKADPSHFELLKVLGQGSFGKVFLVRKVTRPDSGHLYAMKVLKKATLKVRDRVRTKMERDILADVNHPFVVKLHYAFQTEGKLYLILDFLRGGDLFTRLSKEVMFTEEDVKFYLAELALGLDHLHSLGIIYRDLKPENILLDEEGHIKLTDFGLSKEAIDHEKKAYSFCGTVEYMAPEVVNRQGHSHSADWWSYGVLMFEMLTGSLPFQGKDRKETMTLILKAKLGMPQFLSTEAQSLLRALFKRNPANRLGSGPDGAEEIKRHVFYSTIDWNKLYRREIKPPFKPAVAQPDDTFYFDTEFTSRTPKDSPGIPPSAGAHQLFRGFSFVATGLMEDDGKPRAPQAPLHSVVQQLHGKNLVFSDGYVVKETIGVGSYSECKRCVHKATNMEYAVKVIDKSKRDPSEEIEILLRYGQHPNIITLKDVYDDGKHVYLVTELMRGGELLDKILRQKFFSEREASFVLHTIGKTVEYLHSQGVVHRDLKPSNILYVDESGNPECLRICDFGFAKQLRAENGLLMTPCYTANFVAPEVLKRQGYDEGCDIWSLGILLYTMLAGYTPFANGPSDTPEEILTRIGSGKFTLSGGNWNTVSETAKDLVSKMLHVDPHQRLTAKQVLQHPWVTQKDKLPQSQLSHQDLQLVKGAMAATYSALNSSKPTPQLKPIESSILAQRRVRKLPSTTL
Rho-associated protein kinase 2, sequence (O75116 whole entry, looked up): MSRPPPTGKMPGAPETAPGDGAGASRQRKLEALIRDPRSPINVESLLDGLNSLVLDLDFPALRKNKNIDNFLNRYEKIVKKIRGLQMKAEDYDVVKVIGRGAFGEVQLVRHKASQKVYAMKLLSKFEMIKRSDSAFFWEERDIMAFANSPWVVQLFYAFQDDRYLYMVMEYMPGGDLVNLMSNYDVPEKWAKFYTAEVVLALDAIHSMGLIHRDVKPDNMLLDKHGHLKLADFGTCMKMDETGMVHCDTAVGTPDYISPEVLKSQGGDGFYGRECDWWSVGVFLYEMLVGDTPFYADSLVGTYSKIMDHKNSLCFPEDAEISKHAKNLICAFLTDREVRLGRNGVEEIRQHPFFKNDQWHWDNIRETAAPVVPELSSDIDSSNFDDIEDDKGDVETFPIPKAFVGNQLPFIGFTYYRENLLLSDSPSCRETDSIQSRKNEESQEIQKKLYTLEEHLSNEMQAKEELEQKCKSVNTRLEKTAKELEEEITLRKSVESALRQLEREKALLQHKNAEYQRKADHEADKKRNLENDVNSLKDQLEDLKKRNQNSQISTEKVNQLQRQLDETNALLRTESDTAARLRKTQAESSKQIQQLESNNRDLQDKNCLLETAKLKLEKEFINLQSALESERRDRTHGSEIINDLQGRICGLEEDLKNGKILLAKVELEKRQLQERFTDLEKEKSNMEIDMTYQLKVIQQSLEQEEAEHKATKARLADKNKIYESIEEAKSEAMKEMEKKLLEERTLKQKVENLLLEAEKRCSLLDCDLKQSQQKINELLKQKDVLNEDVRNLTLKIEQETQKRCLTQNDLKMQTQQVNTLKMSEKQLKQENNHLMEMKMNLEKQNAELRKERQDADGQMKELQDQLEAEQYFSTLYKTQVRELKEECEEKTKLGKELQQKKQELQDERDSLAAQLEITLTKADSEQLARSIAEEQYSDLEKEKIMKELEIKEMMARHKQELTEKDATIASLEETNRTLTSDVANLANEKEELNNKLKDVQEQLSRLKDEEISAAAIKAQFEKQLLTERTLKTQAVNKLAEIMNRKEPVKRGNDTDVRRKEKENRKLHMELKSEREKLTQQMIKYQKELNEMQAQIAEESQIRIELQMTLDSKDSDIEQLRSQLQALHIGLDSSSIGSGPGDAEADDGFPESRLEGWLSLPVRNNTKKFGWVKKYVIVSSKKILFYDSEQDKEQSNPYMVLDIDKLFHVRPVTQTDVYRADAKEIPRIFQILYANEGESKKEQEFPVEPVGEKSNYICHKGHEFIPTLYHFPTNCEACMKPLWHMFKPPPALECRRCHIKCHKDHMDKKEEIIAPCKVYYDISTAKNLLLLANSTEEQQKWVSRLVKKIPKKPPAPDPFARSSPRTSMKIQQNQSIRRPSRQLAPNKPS
Leucine-rich repeat serine/threonine-protein kinase 2, sequence (Q5S007 whole entry): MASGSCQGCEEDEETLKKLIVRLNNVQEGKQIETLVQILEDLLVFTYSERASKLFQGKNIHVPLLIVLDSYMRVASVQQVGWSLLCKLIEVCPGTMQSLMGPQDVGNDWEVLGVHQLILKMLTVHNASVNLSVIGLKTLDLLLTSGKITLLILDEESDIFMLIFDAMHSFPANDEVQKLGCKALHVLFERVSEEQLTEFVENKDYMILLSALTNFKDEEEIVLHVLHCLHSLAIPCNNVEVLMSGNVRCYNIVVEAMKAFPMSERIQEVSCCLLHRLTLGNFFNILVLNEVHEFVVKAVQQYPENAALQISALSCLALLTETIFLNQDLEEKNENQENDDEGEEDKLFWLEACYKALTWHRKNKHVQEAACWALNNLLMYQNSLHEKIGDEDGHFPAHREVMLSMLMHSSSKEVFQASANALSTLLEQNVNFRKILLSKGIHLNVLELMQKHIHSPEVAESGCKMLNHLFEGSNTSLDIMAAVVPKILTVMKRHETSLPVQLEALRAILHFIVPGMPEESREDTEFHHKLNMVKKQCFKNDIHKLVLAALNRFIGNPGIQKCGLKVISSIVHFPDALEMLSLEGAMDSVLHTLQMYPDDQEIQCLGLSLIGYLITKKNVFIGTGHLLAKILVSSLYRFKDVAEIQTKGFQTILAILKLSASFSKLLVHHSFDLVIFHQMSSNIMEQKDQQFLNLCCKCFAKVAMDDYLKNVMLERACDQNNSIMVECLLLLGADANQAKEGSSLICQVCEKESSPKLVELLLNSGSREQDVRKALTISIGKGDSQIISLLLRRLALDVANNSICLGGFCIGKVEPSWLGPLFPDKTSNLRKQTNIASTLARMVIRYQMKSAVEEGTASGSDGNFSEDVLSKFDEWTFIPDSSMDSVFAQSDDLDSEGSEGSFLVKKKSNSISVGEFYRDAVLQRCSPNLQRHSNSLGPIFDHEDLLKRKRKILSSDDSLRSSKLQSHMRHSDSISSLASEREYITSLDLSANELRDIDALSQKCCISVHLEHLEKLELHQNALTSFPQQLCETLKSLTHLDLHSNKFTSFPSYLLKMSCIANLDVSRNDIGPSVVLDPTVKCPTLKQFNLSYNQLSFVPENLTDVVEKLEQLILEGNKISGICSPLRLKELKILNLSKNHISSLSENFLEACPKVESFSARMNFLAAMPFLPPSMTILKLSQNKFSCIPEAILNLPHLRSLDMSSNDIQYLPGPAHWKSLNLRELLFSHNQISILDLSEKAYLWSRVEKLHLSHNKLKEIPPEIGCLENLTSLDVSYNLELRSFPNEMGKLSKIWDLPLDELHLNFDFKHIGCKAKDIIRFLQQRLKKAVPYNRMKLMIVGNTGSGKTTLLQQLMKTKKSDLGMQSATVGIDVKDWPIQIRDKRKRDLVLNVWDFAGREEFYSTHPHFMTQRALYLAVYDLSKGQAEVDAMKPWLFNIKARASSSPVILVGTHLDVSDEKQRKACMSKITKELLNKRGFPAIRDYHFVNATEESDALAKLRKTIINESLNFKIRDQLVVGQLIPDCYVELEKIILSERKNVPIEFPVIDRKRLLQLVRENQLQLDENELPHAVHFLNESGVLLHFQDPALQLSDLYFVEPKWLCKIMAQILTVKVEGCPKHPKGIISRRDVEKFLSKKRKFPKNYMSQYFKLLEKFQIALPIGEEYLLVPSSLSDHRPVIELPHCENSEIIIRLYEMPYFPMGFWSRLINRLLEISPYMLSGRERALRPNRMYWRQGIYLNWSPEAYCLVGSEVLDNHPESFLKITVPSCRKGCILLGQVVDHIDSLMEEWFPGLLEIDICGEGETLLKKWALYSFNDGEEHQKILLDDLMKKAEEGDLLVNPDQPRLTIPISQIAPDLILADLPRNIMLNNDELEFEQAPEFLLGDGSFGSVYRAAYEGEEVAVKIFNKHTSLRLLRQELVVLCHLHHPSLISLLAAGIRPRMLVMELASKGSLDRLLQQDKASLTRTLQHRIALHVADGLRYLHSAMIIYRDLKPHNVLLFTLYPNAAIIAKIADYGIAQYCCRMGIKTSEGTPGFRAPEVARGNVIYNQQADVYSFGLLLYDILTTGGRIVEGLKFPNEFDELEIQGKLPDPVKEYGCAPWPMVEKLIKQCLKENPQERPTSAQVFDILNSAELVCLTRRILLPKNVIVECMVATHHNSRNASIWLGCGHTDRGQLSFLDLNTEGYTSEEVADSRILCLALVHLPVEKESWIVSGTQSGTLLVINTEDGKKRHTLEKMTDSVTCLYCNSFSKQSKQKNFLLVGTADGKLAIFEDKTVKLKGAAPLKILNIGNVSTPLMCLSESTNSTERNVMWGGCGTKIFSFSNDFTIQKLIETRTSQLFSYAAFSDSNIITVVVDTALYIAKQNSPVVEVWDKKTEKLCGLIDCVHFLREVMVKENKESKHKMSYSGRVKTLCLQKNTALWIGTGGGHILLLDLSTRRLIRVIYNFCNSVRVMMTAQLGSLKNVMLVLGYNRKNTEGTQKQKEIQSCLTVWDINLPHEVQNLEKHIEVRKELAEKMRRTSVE

SMILES	residual activity [1]	residual activity [2]	inhibition [3]	inhibition [4]	residual activity [5]	residual activity [6]	residual activity [7]	residual activity [8]	residual activity [9]	residual activity [10]	residual activity [11]	residual activity [12]	residual activity [13]
CC1=C(C(=O)Nc2cc3cn[nH]c3cc2F)C(c2ccc(C(F)(F)F)cc2)CC(=O)N1 (configuration not stated)	109%	75%	95%	Active	20%	40%	89%	108%	107%	58%	98%	97%	97%
Cc1cncc2cccc(S(=O)(=O)N3CCCNC[C@@H]3C)c12	103%	104%	35%	Active	57%	70%		41%	100%	76%	20%	100%	107%
CCN(CC)CCNC(=O)c1c(C)[nH]c(/C=C2\C(=O)Nc3ccc(F)cc32)c1C		8%	29%		78%	81%	50%						
C[C@@H](N)[C@H]1CC[C@H](C(=O)Nc2ccncc2)CC1				Active									
CCn1c(-c2nonc2N)nc2cnc(Oc3cccc(NC(=O)c4ccc(OCCN5CCOCC5)cc4)c3)cc21 [GSK-269962A]	106%	70%			12%	2%	35%	98%	102%	114%	71%	83%	113%
